An excerpt weighted towards active compounds, which were near 1.8% of everything screened.
Runt-SMMHC FRET: inhibitors of RUNX1 Runt–CBFb-SMMHC binding, primary screen, biochemical, FRET, Cerulean-Runt, Venus-CBFb-SMMHC, uHTS. hit rate 0.74% among 220,000. Cerulean-Runt/Venus-CBFb-SMMHC FRET ratio 530/480, 1 h. Runt-related transcription factor 1 (Homo sapiens) + Core-binding factor subunit beta …. inhibition, % at 20 µM;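 active = mean inhibition across duplicate retests at 20 µM reaching about 50%, limit read from the data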;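 note: 0% = DMSO wells and 100% = wells with excess untagged CBFb-SMMHC; inhibitors lower the FRET ratio by blocking Runt binding to CBFb-SMMHC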
RanGTP-Impb inh: inhibitors of RanGTP-importin-beta interaction, primary screen, biochemical, FRET, CFP-Ran, YFP-importin-beta, homogeneous; inhibition, % (concentration not given with the values); cell-free CFP-Ran/YFP-importin-beta FRET ratio; hit rate 1.1% among 300,000; AID 2216, 2009;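 active = more than half of the replicate wells show a fall in the fluorescence ratio signal beyond about 16%, limit read from the data, passing the limit was not always enough; inconclusive = exactly half of the replicate wells pass the set limit; inactive = fewer than half of replicates pass the limit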;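 note: 0% = DMSO wells and 100% = Ran loaded with GDP instead of GTP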
Runt-CBFb FRET: inhibitors of RUNX1 Runt–CBFb binding, primary screen, biochemical, FRET, Cerulean-Runt, Venus-CBFb, uHTS | hit rate 0.46% among 220,000 | AID 1496, 2009 | inhibition, % at 20 µM | Cerulean-Runt/Venus-CBFb FRET ratio 530/480, 1 h;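 active = inhibition over about 50% at 20 µM in the single-dose screen, limit read from the data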;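 note: 0% = DMSO wells and 100% = excess unlabeled CBFb competitor control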
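Reagent – Venus-CBFb binding partner, 100 nM · Assay system – Cerulean-tagged RUNX1 Runt domain (FRET donor) fusion protein · Input – 100 nM per protein · Incubation – two 1 h room-temperature incubations shielded from light · Measured by – FRET fluorescence · Medium – Tris buffer pH 7.5 with salts and BSA · Benchmarks – unlabeled CBFb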
Hck Nef HTS: inhibitors of Nef-activated human Hck kinase, primary screen, biochemical, Z-Lyte FRET, 384-well, Hck-YEEI; Tyrosine-protein kinase HCK (Homo sapiens), P08631; Recombinant Hck-YEEI plus Nef, Z-Lyte FRET kinase assay; inhibition, % at 20 µM; hit rate 0.68% among 220,000;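 active = Hck-Nef kinase inhibition above about 50%, limit read from the data; inactive = inhibition below that limit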;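 note: 0% = DMSO with Hck plus Nef and 100% = Hck alone without Nef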
Target sequence (P08631 whole entry, looked up): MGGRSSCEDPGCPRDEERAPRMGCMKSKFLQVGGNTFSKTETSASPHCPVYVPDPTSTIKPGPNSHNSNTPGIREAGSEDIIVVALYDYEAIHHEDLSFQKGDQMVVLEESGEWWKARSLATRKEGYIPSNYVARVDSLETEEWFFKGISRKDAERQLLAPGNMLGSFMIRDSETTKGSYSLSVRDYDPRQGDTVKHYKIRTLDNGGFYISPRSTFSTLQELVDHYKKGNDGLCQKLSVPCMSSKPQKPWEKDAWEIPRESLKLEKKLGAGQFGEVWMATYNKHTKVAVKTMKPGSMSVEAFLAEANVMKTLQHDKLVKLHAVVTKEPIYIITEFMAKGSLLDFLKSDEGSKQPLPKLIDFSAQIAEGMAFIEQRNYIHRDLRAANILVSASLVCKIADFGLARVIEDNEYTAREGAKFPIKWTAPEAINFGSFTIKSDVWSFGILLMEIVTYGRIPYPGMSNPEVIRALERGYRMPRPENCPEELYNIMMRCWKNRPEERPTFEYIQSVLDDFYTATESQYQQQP
Hck-Nef confirm: retest of Hck:Nef kinase inhibitor hits, confirmation, biochemical, Z-Lyte FRET, 384-well, p-Tyr peptide counterscreen | shares compounds with Hck Nef HTS | Recombinant Hck-YEEI:Nef, Z-Lyte FRET kinase assay | calls only at 10 µM | hit rate 28% among 1,300;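 active = average inhibition of at least 50%, with Z-scores no higher than 3 in both the phospho-tyrosine peptide and fluorescence counterscreens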
* hit, by the source's call; i = inactive; u = inconclusive; x = not tested or not shown; + = active, no number.

SMILES	Runt-SMMHC FRET	RanGTP-Impb inh	Runt-CBFb FRET	Hck Nef HTS	Hck-Nef confirm
O=C(O)C1Cc2c([nH]c3ccccc23)C(c2ccc3c(c2)OCO3)N1 (configuration not stated)	47.6	-3.1	4.1	1.1	x
Cc1nc2cc(N3CCCCC3)c(NC(=O)c3ccncc3)cc2c(=O)n1Cc1ccc(Cl)cc1	2.2	0.6	-1.9	67.4*	i
COc1ccc(S(=O)(=O)N2CCCCCC2)cc1C(=O)OCc1cccc(OC)c1OC	x	1.3	x	x	x
CC(C)Cn1nc(NC(=O)c2ccco2)c2cc3ccccc3nc21	75.2	51.3*	30.1	-7.6	x
O=C(N/N=C/c1ccc([N+](=O)[O-])o1)c1ccc(NS(=O)(=O)c2cccs2)cc1	-1.6	1.5	-0.1	55.5*	i
COc1cc(NC(=S)Nc2cccc(C)n2)cc(OC)c1OC	-0.3	-0.1	1.7	96.7*	i
Cc1nn(-c2ccccc2)c2c1P(=O)(O)/C(=C1\N(C)c3ccccc3C1(C)C)C=N2	-62.6	28.7*	-47.2	-0.3	x
Cc1c(C)c2cc(Cl)c(O)c(CN3CCCCC3)c2oc1=O	88.7*	u	35.1	66.9*	i
CCCS(=O)(=O)c1c(S(=O)(=O)CCC)c2cc(-c3ccncc3)ccn2c1C(=O)OC	109.2*	-1.9	17.6	19.8	x
Cc1ccc(N2NC(=O)/C(=C/c3ccc(-c4ccc(Cl)c(C(=O)O)c4)o3)C2=O)cc1	-0.3	-0.7	6.1	25.1	x
Cc1nn(C(=O)CCCC(=O)NCc2ccccc2)c2ccccc12	x	3.6	x	x	x
CC(=O)Nc1ccc(-c2csc(NC(=O)C3CC(=O)N(c4ccc5c(c4)OCCO5)C3)n2)cc1 (configuration not stated)	-3.5	-3.8	-1.2	50.9*	i
Cc1nc2ccccc2c(=O)n1CCCN1CCOCC1	-0.6	0.1	0.1	17.5	x
COc1ccc(NC(=O)CCCn2nc(C)c3c(C)n(-c4ccccc4)nc3c2=O)cc1	x	0.8	x	x	x
CN(CC(=O)Nc1ccccc1Cl)C(=O)COC(=O)c1nc(Cl)c(Cl)c(Cl)c1Cl	x	-8.0	x	x	x
CC(=O)N(C(C)=O)c1ncnc2c1c(-c1ccc(Cl)cc1)nn2C(C)(C)C	-5.3	5.3	-1.5	73.5*	i
Cc1ccc(C)n1-c1nccc(-c2ccco2)n1	85.9*	13.2	31.5	0.4	x
Cc1ccc(C(=O)CSc2ncnc3ccccc23)o1	77.5*	x	40.2	-1.7	x
O=C(NCCCN1CCOCC1)c1cc(-c2ccc(Cl)s2)nc2ccccc12	x	5.1	x	x	x
C1CCC(c2nn3c(-c4n[nH]c5c4CCC5)nnc3s2)CC1	-1.3	0.4	-2.6	3.0	x
O=C(Nc1cccc(NC(=O)c2ccc(Br)o2)n1)c1ccc(Br)o1	-2.6	2.6	-0.5	98.1*	i
C/C(=N\NC(=O)CC#N)c1ccc(Oc2ccccc2)cc1	1.3	-0.7	-0.9	20.5	x
CCCn1nc(NC(=O)CC(C)C)c2cc3ccccc3nc21	22.9	27.2*	-4.2	14.0	x
Cc1ccc(C)c(-n2c(SCC(=O)NC(C(=O)O)C(C)C)nnc2-c2cccc(Cl)c2)c1 (configuration not stated)	-1.7	1.7	-2.0	19.9	x
CCN(CC)c1ccc(C(=O)OCc2cc(=O)oc3cc(O)ccc23)cc1	119.3*	7.6	50.4*	18.4	x
CC(C)CN(C(=O)c1ccco1)C1CCS(=O)(=O)C1 (configuration not stated)	x	-0.6	x	x	x
Oc1c(Br)cccc1/C=N/c1ncn[nH]1	x	2.9	x	x	x
Oc1[nH]c2ccccc2c1C=Nc1ccc2c(c1)OCO2	7.2	-3.2	9.7	51.9*	i
O=C(Nc1ccc2[nH]c(=O)[nH]c2c1)c1c(F)c(F)c(F)c(F)c1F	-6.1	u	-1.4	21.3	x
O=c1/c(=C\c2cc([N+](=O)[O-])cc([N+](=O)[O-])c2O)sc2nc3ccccc3n12	30.9	x	24.7	70.8*	+
